Compound activity (PubChem)
Yeast life ext: yeast lifespan extension; inhibition of the nicotinamide effect, % at 10 µM; S. cerevisiae growth with nicotinamide, OD615; deaD strain in restrictive glucose medium; 0.68% of 130,000 active;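 active = inhibition above a set limit, placed 3 SD over the median of all compounds, cut at about 26% in these data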;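 also: 0% = nicotinamide-treated wells and 100% = cells grown without nicotinamide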
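System: DeaD-strain S. cerevisiae / Buffer or medium: CSMM-D, restrictive glucose (dextrose) synthetic minimal medium / Probe or stimulus: nicotinamide, 1.5 mM, co-present with compound / Compound: one concentration, 10 µM, DMSO 0.25% / Incubation: 48 h compound exposure at 30 °C, humidified / Technique: optical density (absorbance) at 615 nm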
RAM inhibit: blocks the yeast RAM network; S. cerevisiae dse1pr::URA3 reporter, 5-FOA growth OD615, 2 d; analog-sensitive cbk1-as2 kinase mutant strain; inhibition, % at 50 µM; 1.8% of 190,000 active; AID 868;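 active = inhibition above a set limit, 3 SD over mean compound inhibition, cut at about 8.4% in these data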;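 also: 0% = DMSO-only wells with no growth and 100% = 10 µM 1-NA-PP1 full growth; inhibition rescues growth on 5-FOA so higher OD means more RAM inhibition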
WT yeast gro inh: growth inhibition of WT yeast, mitochondrial fusion screen | mitochondrial fusion phenotypic screen, WT strain | 2.1% of 190,000 active | inhibition, % at 10 µM; in the data active = inhibition above about 58%; tested in S. cerevisiae
BB579 growth dn: yeast BB579 growth reduction in restrictive medium; S. cerevisiae BB579 growth, OD615, 48 h; inhibition, % at 10 µM; 0.51% of 140,000 active;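 active = inhibition above a set limit, 3 SD over the mean compound inhibition, cut at about 44% in these data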
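Material: Saccharomyces cerevisiae DeaD strain BB579, replicative lifespan model yeast; buffer or medium: CSMM-D restrictive synthetic medium containing dextrose (glucose); compound: 10 µM single dose, DMSO 0.25%; timing: 48 h compound exposure at 30 °C after 4 h preincubation; signal: turbidity as optical density at 615 nm; benchmarks: positive control amphotericin B 10 µg/mL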
Starred values were filed as active, the others as inactive; . = not tested or not shown. Rows were chosen to be rich in hits. Some 4.3% of all compounds tested hit in one or more screens of this group.

SMILES	Yeast life ext	RAM inhibit	WT yeast gro inh	BB579 growth dn
O=C1c2cccc3c([N+](=O)[O-])ccc(c23)C(=O)N1c1ccc(Cl)cn1	33.0*	0.8	-2.4	-22.9
Cc1cc(C)c(Cn2cnc(-c3ccc([N+](=O)[O-])cc3)c2)c(C)c1	-12.9	3.4	60.1*	-9.4
CCC(C)n1cnc2c(c1=O)c1nc3ccccc3nc1n2Cc1ccc(OC)cc1 (centres undefined)	-10.8	1.7	65.3*	-35.5
COc1cccc(C2CC(c3ccccc3)=NN2S(=O)(=O)c2ccc(C)cc2)c1OC (centres undefined)	.	10.8*	57.5	.
O=C(Nc1cc(S(=O)(=O)N2CCCCC2)ccc1Cl)c1ccccc1NS(=O)(=O)c1ccc(F)cc1	7.3	6.4	71.7*	-30.7
O=C(Nc1cc(S(=O)(=O)N2CCCCC2)ccc1O)c1ccccc1NS(=O)(=O)c1ccc(F)cc1	5.8	6.8	-3.9	-48.5
COC1(NS(=O)(=O)c2ccc(Br)cc2)C(C)=CC(=O)C=C1C	.	1.9	-5.5	.
COc1cccc(C(=O)NC(=S)Nn2cnnc2)c1OC	.	2.7	-7.8	.
CCOC(=O)c1nnc(-c2ccc(C)cc2)nc1Sc1cccc(Cl)c1	2.6	3.8	-59.7	-59.9
CCOC(=O)c1ccc(NC(=O)COC(=O)Cc2csc(-c3ccccc3)n2)cc1	-6.1	2.5	18.4	-32.1
Cc1cc(Br)c(Cl)cc1NC(=O)CN1C(=O)C2C3CC(c4ccccc4)C(C3)C2C1=O (centres undefined)	7.2	4.4	69.6*	-28.6
COc1ccc(NC(=O)C(NC(=O)c2ccc(=O)[nH]c2)c2ccccc2)cc1 (centres undefined)	-3.4	1.8	-1.2	4.1
CC(=O)O[C@]1(C(C)=O)CC[C@H]2[C@@H]3C=C(Cl)C4=CC(=O)CC[C@]4(C)[C@H]3CC[C@@]21C	2.3	8.8*	34.0	-18.4
COc1ccc(CCn2nnnc2C(C(C)C)N2CCN(c3ncccn3)CC2)cc1OC (centres undefined)	-10.8	1.9	61.8*	-50.8
O=C(NN1C(=O)c2ccc(-c3ccc4c(c3)C(=O)N(NC(=O)c3cccnc3)C4=O)cc2C1=O)c1cccnc1	.	5.3	7.7	.
CCCCn1c(CN2CCN(c3cccc(Cl)c3)CC2)nc2c1c(=O)n(C)c(=O)n2C	-7.9	0.0	71.8*	-38.8
O=C(Nc1nc2c(s1)CCCC2)Oc1ccccc1	-9.3	0.9	-0.4	-24.3
Nc1nc(/C=C/c2cccnc2)nc(-c2ccccc2O)n1	.	0.5	8.3	.
CCOC(=O)c1c(C)[nH]c(C)c1C(=O)COC(=O)c1ccc(S(=O)(=O)N(CC)CC)cc1	-13.5	8.7*	0.3	-37.5
Cc1cc(C)c[n+](CC(=O)c2cc3ccccc3oc2=O)c1	4.8	0.8	-12.3	-35.6
Cn1ccnc1C(=O)c1cc(SCC(=O)N2CCOCC2)nc2ccccc12	.	1.2	-14.9	.
CC(NC(=O)Nc1ccccc1)C(c1cccs1)N1CCOCC1 (centres undefined)	-5.1	-0.2	-12.9	-27.3
CC(C)c1ccc(NC(=O)c2cc(S(=O)(=O)NCC3COc4ccccc4O3)ccc2F)cc1 (centres undefined)	3.9	4.8	61.6*	-62.0
CCCCCCCCCCCC(=O)c1c(O)cccc1O	.	3.2	94.8*	.
O=c1c2[nH]c3ccccc3c2ncn1Cc1ccco1	71.9*	4.0	10.4	-17.0
SMILES	Yeast life ext	RAM inhibit	WT yeast gro inh	BB579 growth dn
O=C(O)CSCc1cnn(-c2ccccc2)c1-n1cccc1	-17.8	2.9	8.4	-39.1
Cc1cccc(NC(=S)NC2CCCCC2)n1	.	0.8	68.0*	.
O=c1c(Cl)c(Cl)cnn1Cc1nnc(-c2ccc(Cl)cc2)o1	.	3.7	48.5	.
Cc1nc2ccccc2nc(C)c1=NOCc1ccccc1Cl	15.3	1.3	5.5	-13.2
COCCNC(=O)/C(C#N)=C/C=C/c1ccccc1[N+](=O)[O-]	.	2.4	-3.8	.
Cc1ccc(S(=O)(=O)c2c(C)cc(C)nc2Oc2cccc(C)c2C)cc1	-21.8	3.5	66.3*	-42.5
CCCCNC(=O)CSc1nnc(Cc2ccccc2)n1CC	.	-0.6	-13.0	-33.3
O=C(Nc1ccc(Cl)cc1)c1csc(-c2ccccc2)n1	-14.8	9.7*	26.5	-55.5
Cc1nnc(SCC(=O)c2ccc(Br)cc2)s1	.	0.0	-6.6	.
COc1ccc(C2C3=C(CC(C)(C)CC3=O)Nc3c2c(=O)[nH]c(=O)n3Cc2ccccc2)cc1 (centres undefined)	3.0	9.5*	1.3	-11.5
CCC(=O)NC(c1ccccc1Cl)c1c(O)ccc2ccccc12 (centres undefined)	5.4	1.6	-14.6	-30.2
CCCN(CC(=O)Nc1cc(Cl)cc(Cl)c1)CC(=O)Nc1ccc(F)c(F)c1F	-3.2	4.0	73.0*	-34.6
COc1ccc(/C(C)=N/NC(=S)Nc2cc(C)ccc2C)cc1	.	1.9	67.0*	.
CC1CC(N(C(=O)c2ccc(Cl)cc2)c2ccccc2)c2ccccc2N1C(=O)c1ccco1 (centres undefined)	2.4	5.0	83.6*	-67.0
